Key:
[1] = Selectivity index, ratio of EC50 for African green monkey BGM cells to IC50 for chloroquine-resistant mefloquine-sensitive Plasmodium falciparum W2 ring stage form infected in human erythrocytes; type: toxicity, cell-based; details: read-out: Selectivity Index
Outline: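 SI = BGM EC50 / W2 IC50. BGM cells seeded at 5 × 10^3/well, adhered 18 h, exposed 24 h at 37 °C, 5% CO2 to 200–25 µg/mL (20 mg/mL DMSO stock). MTT added 3 h, formazan in DMSO, OD 570/630 nm; viability as % untreated. W2 IC50 from HRPII ELISA on synchronized rings.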

Plasmodium falciparum = experiment: Antimalarial activity against chloroquine-resistant and mefloquine-sensitive Plasmodium falciparum W2 ring stage form infected in human erythrocytes by spectrophotometric analysis; type: functional, organism-based
Outline: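 W2 clone grown in A+ human erythrocytes in RPMI 1640 with 1% Albumax II. Sorbitol-synchronized rings at 1.5% hematocrit and 0.05% parasitemia; compounds from 10 mg/mL DMSO stock, final 0.02% DMSO; triplicate per dose. Growth read by anti-HRPII ELISA (TMB, A450) versus drug-free cultures; IC50 from sigmoid dose-response fits.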

[2] = Cytotoxicity in African green monkey BGM cells assessed as reduction in cell viability incubated for 24 hrs by MTT assay; type: cell-based; details: Chlorocebus aethiops
Outline: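 BGM monkey kidney cells kept in RPMI 1640 with 10% heat-inactivated fetal serum at 37 °C, 5% CO2. Seeded at 5 × 10^3 cells/well and allowed to adhere 18 h. Exposed 24 h to 200–25 μg/mL from a 20 mg/mL DMSO stock. MTT added for 3 h, formazan dissolved in DMSO, OD read at 570/630 nm. Viability as % of untreated control; EC50 derived from this.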

Plasmodium berghei [3] = experiment: Antimalarial activity against Plasmodium berghei NK65 infected in mouse assessed as reduction in parasite growth at 50 mg/kg, po administered daily for 3 consecutive days and measured on day 7 post parasite inoculation relative to control; type: functional; design: scale not given: the % may be the effect or the level left
Outline: (§1)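 Suppressive test: mice inoculated i.p. with 1 × 10^5 P. berghei NK65-infected erythrocytes, randomized about 24 h later to groups of five. Dosed orally once daily for three consecutive days, freshly diluted in 3% DMSO in RPMI; vehicle controls included. Parasitemia was read on days 5, 7 and 9 from Giemsa-stained, methanol-fixed tail-blood thin smears at 1000X. Inhibition is given relative to untreated mice, taken as 100% growth.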

Plasmodium berghei [4] = experiment: Antimalarial activity against Plasmodium berghei NK65 infected in mouse assessed as reduction in parasite growth at 50 mg/kg, po administered daily for 3 consecutive days and measured on day 5 post parasite inoculation relative to control; type: functional; design: scale not given: the % may be the effect or the level left; outline: as §1
Plasmodium berghei [5] = experiment: Antimalarial activity against Plasmodium berghei NK65 infected in mouse assessed as reduction in parasite growth at 50 mg/kg, po administered daily for 3 consecutive days and measured on day 9 post parasite inoculation relative to control; type: functional; design: scale not given: the % may be the effect or the level left; outline: as §1
Plasmodium berghei [6] = experiment: Antimalarial activity against Plasmodium berghei NK65 infected in mouse assessed as parasite survival at 50 mg/kg, po administered daily for 3 consecutive days (reference value: 13+/- 3 days); type: functional
Outline: (§2)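 P. berghei NK65 (weekly blood passage); mice infected i.p. with 1 × 10^5 infected erythrocytes, grouped five per cage about 24 h later. Dosed orally once daily for three days in 3% DMSO/RPMI: test compounds at 50 mg/kg, CQ and MQ at 20 mg/kg, vehicle controls. Tail-blood Giemsa thin smears on days 5, 7 and 9; survival recorded in days.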

Plasmodium berghei [7] = experiment: Antimalarial activity against Plasmodium berghei NK65 infected in mouse assessed as parasite survival at 20 mg/kg, po administered daily for 3 consecutive days (reference value: 13+/- 3 days); type: functional; outline: as §2
Plasmodium berghei [8] = experiment: Antimalarial activity against Plasmodium berghei NK65 infected in mouse assessed as reduction in parasite growth at 20 mg/kg, po administered daily for 3 consecutive days and measured on day 7 post parasite inoculation relative to control; type: functional; design: scale not given: the % may be the effect or the level left; outline: as §1
Plasmodium berghei [9] = experiment: Antimalarial activity against Plasmodium berghei NK65 infected in mouse assessed as reduction in parasite growth at 20 mg/kg, po administered daily for 3 consecutive days and measured on day 5 post parasite inoculation relative to control; type: functional; design: scale not given: the % may be the effect or the level left; outline: as §1
Plasmodium berghei [10] = experiment: Antimalarial activity against Plasmodium berghei NK65 infected in mouse assessed as reduction in parasite growth at 20 mg/kg, po administered daily for 3 consecutive days and measured on day 9 post parasite inoculation relative to control; type: functional; design: scale not given: the % may be the effect or the level left; outline: as §1

Compound | selectivity ratio [1] | IC50 (Plasmodium falciparum) | EC50 [2] | Activity (Plasmodium berghei [3]) | Activity (Plasmodium berghei [4]) | Activity (Plasmodium berghei [5]) | Survival (Plasmodium berghei [6]) | Survival (Plasmodium berghei [7]) | Activity (Plasmodium berghei [8]) | Activity (Plasmodium berghei [9]) | Activity (Plasmodium berghei [10])
FC(F)(F)c1cc(Nc2ccccc2C(F)(F)F)c2cccc(C(F)(F)F)c2n1 | < 0.57 | 33 µM | < 18.9 µM |  |  |  |  |  |  |  | 
FC(F)(F)c1cc(Nc2ccc3ccccc3c2)c2cccc(C(F)(F)F)c2n1 | 1.2 | 9.6 µM | 12.3 µM |  |  |  |  |  |  |  | 
FC(F)(F)c1cc(Nc2ccncc2)c2cccc(C(F)(F)F)c2n1 | > 66.7 | 8.4 µM | > 560 µM | 42% | 25% | 11% | 15 days |  |  |  | 
Cc1nnc(Nc2cc(C(F)(F)F)nc3c(C(F)(F)F)cccc23)s1 | 0.8 | 1.8 µM | 1.5 µM |  |  |  |  |  |  |  | 
Oc1ccc(Nc2cc(C(F)(F)F)nc3c(C(F)(F)F)cccc23)cc1 | < 27.9 | 24.1 µM | 672 µM |  |  |  |  |  |  |  | 
FC(F)(F)c1cc(Nc2ccccn2)c2cccc(C(F)(F)F)c2n1 | < 2.29 | 19.6 µM | < 44.8 µM |  |  |  |  |  |  |  | 
FC(F)(F)c1cc(N2CCOCC2)c2cccc(C(F)(F)F)c2n1 | < 11.7 | > 143 µM | 1680 µM |  |  |  |  |  |  |  | 
Fc1ccc(Nc2cc(C(F)(F)F)nc3c(C(F)(F)F)cccc23)cc1 | < 2.67 | 16 µM | < 42.8 µM |  |  |  |  |  |  |  | 
FC(F)(F)c1cc(Nc2ccccc2)c2cccc(C(F)(F)F)c2n1 | < 0.83 | 28 µM | < 22.5 µM |  |  |  |  |  |  |  | 
FC(F)(F)c1cc(Nc2ncccn2)c2cccc(C(F)(F)F)c2n1 | > 66.5 | 8.4 µM | > 559 µM | 35% | 61% | 31% | 13 days |  |  |  | 
FC(F)(F)c1cc(NC2CCCCC2)c2cccc(C(F)(F)F)c2n1 | 11.5 | 11 µM | 127 µM |  |  |  |  |  |  |  | 
FC(F)(F)c1cc(N2CCNCC2)c2cccc(C(F)(F)F)c2n1 | 0.5 | 31.5 µM | 17.2 µM |  |  |  |  |  |  |  | 
Cc1nnc(Nc2cc(C(F)(F)F)nc3c(C(F)(F)F)cccc23)[nH]1 | 132 | 0.083 µM | 11 µM | 30% | 66% | 23% | 19 days |  |  |  | 
Clc1ccc2c(Nc3ccncc3)ccnc2c1 | 67 | 11.7 µM | 784 µM |  |  |  |  |  |  |  | 
FC(F)(F)c1cc(Nc2nnc[nH]2)c2cccc(C(F)(F)F)c2n1 | < 8 | 2.9 µM | < 23.1 µM |  |  |  |  |  |  |  | 
COc1ccc(Nc2cc(C(F)(F)F)nc3c(C(F)(F)F)cccc23)cc1OC | 27 | 4.8 µM | 130 µM |  |  |  |  |  |  |  | 
FC(F)(F)c1cc(Nc2nnc(C(F)(F)F)[nH]2)c2cccc(C(F)(F)F)c2n1 | 7.3 | 11.5 µM | 84.2 µM |  |  |  |  |  |  |  | 
O[C@@H](c1cc(C(F)(F)F)nc2c(C(F)(F)F)cccc12)[C@H]1CCCCN1 (relative stereo) [(S,R)-MEFLOQUINE] | 789 | 0.019 µM | 15 µM |  |  |  |  | >30 days | 98% | 98% | 99%
CCN(CC)CCCC(C)Nc1ccnc2cc(Cl)ccc12 (stereo not given) [CHLOROQUINE] |  |  | 907 µM |  |  |  |  | 24 days | 99% | 99% | 84%

Reference: ChEMBL document CHEMBL4368928, “New hybrid trifluoromethylquinolines as antiplasmodium agents” (Bioorg Med Chem, 2019)
